A number with no mark means an inactive call. Results filed as inconclusive are left out. Activity calls are given as the source filed them.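 Rule for the calls, unless noted: active = viability increase at or above a cutoff of the median across tested compounds plus 3 SD (cut at about 8.5% in these data, passing the limit was not always enough); inconclusive = some gains above the cutoff, reason not given; inactive = the rest.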

Broadly, the viability is a read-out of living cells in per cent, often relative to untreated cells. For orientation: inhibition means the change of the read-out against control, counted positive when it falls.

Assay [1] in a line: S. cerevisiae growth inhibition in permissive medium (OD615), pilot counter-assay for S. cerevisiae lifespan shortening project, permissive growth control (AID 705;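 active = growth inhibition above 25% in both replicates, a cutoff set 3 SD above the mean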). The following applies: OD615, 24 h, at 10 µM, hits give high values. The procedure, abridged:
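Material: engineered DeaD yeast; Compound: one dose 10 µM, DMSO 0.25% final; Detection: absorbance (optical density) at 615 nm; Buffer or medium: permissive raffinose/galactose medium; Timing: 24 h exposure, 30 °C.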

The nature of assay [2]: S. cerevisiae growth inhibition in restrictive medium, OD615, pilot screen, restrictive growth control, yeast lifespan reduction project (AID 706;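 active = growth inhibition above a set limit, 3 SD over mean compound inhibition, in both replicates, cut at about 43% in these data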;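 note: modified DeaD lifespan yeast strain shifted to restrictive glucose medium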). To be noted: OD615, 48 h, at 10 µM, hits give high values. A digest of the protocol:
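Buffer or medium: restrictive glucose medium (CSMM-D); test system: modified S. cerevisiae; doses: single dose of 10 µM compound final, 0.25% DMSO; schedule: 48 h compound exposure at 30 °C; detection: absorbance (optical density) measured at 615 nm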

Assay [3] in a line: doxorubicin toxicity protection in MRP-1 cells – H69AR cells, CellTiter-Glo, duplicate, MRP-1 activator project, pilot screen (AID 807).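 Note: compound pretreatment 18-22 h then 72 h combined with doxorubicin; 0% = doxorubicin alone and 100% = vehicle without doxorubicin.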 The following applies: H69AR viability with doxorubicin, CellTiter-Glo luminescence; at 10 µM; hits give high values. (Cellular ATP, detected with luciferase, serves as a proxy for viable cell number.)
A short description of assay [4]: viability of HCT116 without oncogenic beta-catenin – human colon tumor cells, pilot screen (AID 823;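 active = cell viability at or below a set limit in both duplicate runs, the limit being the all-compound median minus 4 SD, cut at about 23% in these data, passing the limit was not always enough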;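 note: 0% = wells killed by 20 µM Hyamine and 100% = untreated DMSO cell wells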). The following applies: HCT116 beta-catenin knockout viability, CellTiter-Glo, 60 h; at 10 µM; hits give low values.
Assay [5] is described as follows: viability of PTEN-null HCT116 cells – cell-based, HCT116 clonal line, CellTiter-Glo, pilot screen (AID 824;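 active = viability at or below 27.92% in each of two runs, the all-compound median minus 4 SD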;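 note: 0% = 20 µM Hyamine control and 100% = vehicle cell control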). The following applies: HCT116 PTEN-deleted viability, 60 h, at 10 µM, hits give low values.
A short description of assay [6]: RAM pathway blockade in budding yeast – dse1pr::URA3 reporter, 5-FOA selection, pilot screen (AID 869;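 active = inhibition over a set limit, the all-compound mean plus 3 SD, in both replicate runs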;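 note: 0% = DMSO wells with no growth and 100% = 10 µM 1-NA-PP1 with full growth; RAM network block rescues cells from 5-FOA so hits raise OD615 growth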). To be noted: S. cerevisiae dse1pr::URA3 5-FOA growth, OD615, 2 d; at 10 µM; hits give high values; strain carries analog-sensitive mutant Cbk1 kinase.
The nature of assay [7]: RAM signaling pathway blockade in yeast – S. cerevisiae, Pdr1DBD-CYC8 efflux-inhibited sensitized strain, primary screen (AID 1298;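 active = RAM network inhibition above 8.4% in each of two replicates, 3 SD over the compound average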;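 note: 0% = DMSO untreated cells without growth and 100% = 10 µM 1-NA-PP1 full growth; higher means more yeast growth rescued from 5-FOA killing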). To be noted: S. cerevisiae cbk1-as DSE1-URA3 strain, 5-FOA growth OD615, 2 d; at 50 µM; hits give high values.

Consider `O=C(Cn1nnc(-c2ccccc2F)n1)NCCc1ccccc1`, for which the growth inhibition in assay [1] is -13.3%; in assay [2] it was -7.54%. Besides, in assay [3], the viability increase is -0.89%. The viability was 97.4% in assay [4] and 94% in assay [5]. Further, in assay [6], the inhibition was 1.33%. Moreover, the RAM network inhibition in assay [7] is 0.36%.
Turning to `CC1(C)NC(C)(C)c2nonc2/C1=N\O`, the growth inhibition in assay [1] is -15.2%; in assay [2], -9.79%. Moreover, the viability increase in assay [3] was 0.39%. The viability was 99.3% in assay [4] and 102% in assay [5]. The inhibition in assay [6] is 1.34%. For the same molecule, the RAM network inhibition in assay [7] is -0.43%.
Take `Cc1cc(C)n(Cc2ccccc2F)c(=O)c1C#N`: the figures for the growth inhibition in assay [1] and in assay [2] were -7.71% and -16.5%, respectively. In addition, the viability increase in assay [3] is -1.4%. The viability is 105% in assay [4] and 96.9% in assay [5]. Besides, the inhibition in assay [6] is 0.375%. The RAM network inhibition in assay [7] was 4.95%.
With `CCN(CCCNC(=O)Cn1cc2c(n1)CCCC2)c1cccc(C)c1`, the growth inhibition was -4.97% in assay [1] and 3.35% in assay [2]. Also, in assay [3], the viability increase is -3.77%. The values for the viability in assay [4] and in assay [5] were 86% and 81.5%, respectively. Besides, the inhibition in assay [6] was 0.48%. The RAM network inhibition in assay [7] is 4.45%.
On to `Cc1noc(C(=O)N2CCN(c3ccc(F)cc3)CC2)c1Cl`, for which the growth inhibition in assay [1] is -12.6%; in assay [2], -16.4%. The viability increase in assay [3] is 1.26%. The viability in assay [4] was 105%; in assay [5], 101%. In addition, the inhibition in assay [6] is 2.11%. Moreover, in assay [7], the RAM network inhibition was 9.11%.
As to `CCCSC1=C(C#N)C(c2ccc(O)c(OC)c2)CC(=O)N1` (stereo not given), the figures for the growth inhibition in assay [1] and in assay [2] were -14.9% and -22.5%, respectively. The viability increase in assay [3] is -2.92%. The viability in assay [4] was 104%; in assay [5] it was 101%. Further, the inhibition in assay [6] was 1.66%. Also, in assay [7], the RAM network inhibition was 1.36%.
Take `CC1CC(C)(C)Nc2ccc(OC(=O)c3ccco3)cc21` (stereo not given): the growth inhibition in assay [1] was 7.66%; in assay [2] it was 5.69%. Also, the viability increase in assay [3] is -7.85%. For the same molecule, the viability was 1.57% (active) in assay [4] and 1.59% (active) in assay [5]. Also, the inhibition in assay [6] is 0.51%. The RAM network inhibition in assay [7] was 3.36%.
Take `CCCN1C(=O)c2cc(C(=O)NCCc3cccc(C)c3)ccc2C1O` (stereo not given): the growth inhibition in assay [1] is -2.76%; in assay [2], 1.97%. In addition, in assay [3], the viability increase is -3.1%. Also, the viability in assay [4] and in assay [5] was 104% in each case. Besides, the inhibition in assay [6] is 0.08%. In assay [7], the RAM network inhibition is 1.65%.
In the case of `COc1cc(C2N(c3ccccc3)CCN2c2ccccc2)ccc1OC(C)=O`, the figures for the growth inhibition in assay [1] and in assay [2] were -18.8% and -13.6%, respectively. The viability increase in assay [3] is 0.59%. The viability in assay [4] is 96.3%; in assay [5], 94.5%. Further, in assay [6], the inhibition is 0.44%. For the same molecule, in assay [7], the RAM network inhibition was 2.35%.
In the case of `CCOC(=O)N1CCC(NC(=O)c2ccc(CS(=O)(=O)c3ccc(OC)cc3)o2)CC1`, the growth inhibition in assay [1] was 5.7%; in assay [2] it was -8.08%. In assay [3], the viability increase was -2.5%. In addition, the viability was 104% in assay [4] and 94.1% in assay [5]. In addition, the inhibition in assay [6] is 1.96%. Besides, in assay [7], the RAM network inhibition is 1.82%.
As for `CCC(C)Sc1nc2c(c(=O)[nH]c(=O)n2C)n1Cc1ccccc1Cl` (stereo not given), the figures for the growth inhibition in assay [1] and in assay [2] were -0.795% and 8.91%, respectively. The viability increase in assay [3] was -1.95%. Moreover, the viability in assay [4] is 81.6%; in assay [5], 82.2%. Moreover, in assay [6], the inhibition is 0.75%. For the same molecule, the RAM network inhibition in assay [7] was 4.89%.
As for `CCC1Oc2nc(SC)nnc2-c2ccccc2N1C(=O)c1ccccc1` (stereo not given), the values for the growth inhibition in assay [1] and in assay [2] were -2.41% and -2.26%, respectively. Also, the viability increase in assay [3] was -5.16%. Further, the figures for the viability in assay [4] and in assay [5] were 70.6% and 58.1%, respectively. Further, the inhibition in assay [6] was 1.03%. The RAM network inhibition in assay [7] is 3.93%.
For the molecule `CCCc1cc(C(=O)Nc2sc(C)c(CC)c2C#N)no1`, the growth inhibition is -6.42% in assay [1] and -11.2% in assay [2]. Besides, the viability increase in assay [3] is 2.26%. In addition, the viability in assay [4] is 102%; in assay [5], 101%. The inhibition in assay [6] was 1.42%. Also, the RAM network inhibition in assay [7] is 0.53%.
As to `Cc1ccc2[nH]c(=O)c(-c3noc(C(C)C)n3)cc2c1`, the growth inhibition in assay [1] was -11.9%; in assay [2], -1.75%. In assay [3], the viability increase is -2.88%. Further, the values for the viability in assay [4] and in assay [5] were 114% and 96.5%, respectively. The inhibition in assay [6] is 0.48%. In assay [7], the RAM network inhibition was 5.62%.
For `Cc1c(C#N)c2ccccc2n1CCOc1ccccc1F`, the growth inhibition is -5.92% in assay [1] and -11.9% in assay [2]. Further, the viability increase in assay [3] is 1.94%. The viability in assay [4] was 69.8%; in assay [5] it was 68.5%. Besides, the inhibition in assay [6] was 2.25%. For the same molecule, in assay [7], the RAM network inhibition is 6.77%.
As to `CCN1CCN(C(=O)CS(=O)(=O)Cc2nc(-c3ccc(C)cc3)oc2C)CC1`, the values for the growth inhibition in assay [1] and in assay [2] were -5.05% and 3.62%, respectively. Further, the viability increase in assay [3] is -0.17%. Further, the viability in assay [4] was 85.2%; in assay [5], 87.8%. The inhibition in assay [6] is 0.805%. Also, the RAM network inhibition in assay [7] was 2.7%.
As for `COc1ccccc1N1CCN(C(CNS(=O)(=O)c2cccs2)c2cccnc2)CC1` (stereo not given), the results for the growth inhibition in assay [1] and in assay [2] were -6.17% and -25.5%, respectively. Further, in assay [3], the viability increase is -3.42%. The viability in assay [4] is 87.8%; in assay [5], 79.1%. Moreover, the inhibition in assay [6] is 1.8%. Moreover, in assay [7], the RAM network inhibition is 5.16%.
Take `Cn1c(C(=O)N2CCC(C(=O)N3CCOCC3)CC2)cc2sccc21`: the growth inhibition is -9.67% in assay [1] and -7.13% in assay [2]. Moreover, in assay [3], the viability increase was 1.85%. The viability in assay [4] was 98.7%; in assay [5], 98.8%. In addition, the inhibition in assay [6] is 0.59%. The RAM network inhibition in assay [7] was 0.9%.
For the molecule `CC(=O)c1cccc(NC(=O)c2cc3ccccn3n2)c1`, the growth inhibition is -5.62% in assay [1] and 4.32% in assay [2]. Besides, in assay [3], the viability increase was -2.31%. Besides, the values for the viability in assay [4] and in assay [5] were 99% and 95.8%, respectively. The inhibition in assay [6] was 0.705%. Further, in assay [7], the RAM network inhibition is -0.31%.
For `COc1cccc(C2CC(=O)NC(SC)=C2C#N)c1` (stereo not given), the growth inhibition in assay [1] was -1.85%; in assay [2], -4.75%. In assay [3], the viability increase is -2.47%. The viability in assay [4] is 98.7%; in assay [5], 95.7%. In addition, in assay [6], the inhibition was -0.015%. Besides, in assay [7], the RAM network inhibition was 2.87%.
As to `O=C(C1COc2ccccc2O1)N1CCn2c(nc3ccccc32)C1` (stereo not given), the growth inhibition in assay [1] was -13.1%; in assay [2], -3.57%. For the same molecule, the viability increase in assay [3] was -2.64%. Moreover, the viability is 106% in assay [4] and 92% in assay [5]. Besides, the inhibition in assay [6] was 1.85%. Further, the RAM network inhibition in assay [7] is 4.61%.
Turning to `O=C(CCS(=O)(=O)c1ccccc1)Nc1nc(-c2ccccn2)cs1`, the growth inhibition in assay [1] was -9.64%; in assay [2], -13.3%. For the same molecule, the viability increase in assay [3] is -8.92%. Besides, the viability in assay [4] was 8.11% (active); in assay [5], 6.03% (active). For the same molecule, in assay [6], the inhibition was 1.85%. In addition, the RAM network inhibition in assay [7] is 3.99%.
For the molecule `Clc1cccc(CSc2nnc(-c3ccccn3)n2Cc2ccco2)c1`, the values for the growth inhibition in assay [1] and in assay [2] were -8.18% and 21.1%, respectively. Moreover, the viability increase in assay [3] is -1.98%. For the same molecule, the viability in assay [4] is 71.4%; in assay [5] it was 75.3%. Besides, the inhibition in assay [6] is 1.69%. The RAM network inhibition in assay [7] was 12.3%.
In the case of `Cc1ccc(CNC(=O)c2ccc(Br)o2)cc1`, the growth inhibition in assay [1] is -14.5%; in assay [2] it was -1.29%. In addition, the viability increase in assay [3] is -0.67%. Moreover, the viability in assay [4] is 96.9%; in assay [5], 98.1%. Further, the inhibition in assay [6] was 0.885%. The RAM network inhibition in assay [7] was 3.41%.
Take `Cc1nn(-c2ccccc2)c2c1C(c1ccncc1)C(C#N)=C(N)O2` (stereo not given): the growth inhibition was -12.9% in assay [1] and -0.78% in assay [2]. The viability increase in assay [3] was -0.07%. Also, the viability in assay [4] was 92.8%; in assay [5] it was 89.6%. Further, in assay [6], the inhibition is 0.975%. For the same molecule, the RAM network inhibition in assay [7] was 4.36%.
